Calls of active or inactive are those of the source.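 How the source made its calls, unless noted: active means inhibition above 20% together with a positive visual image hit; inconclusive means visual image hit but inhibition not above 20%; inactive means no visual image hit.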
Key:
[1] = inhibitors of TNFa-induced NFkB p65 translocation, primary screen, imaging, HUVEC, MLSMR starter and 10KST1 sets (AID 438); conditions: HUVEC TNFa-induced p65 nuclear translocation; cell count: measured here: nuclei count (cytotoxicity indicator), at 2.08 µM; inhibition: at 2 µM, stronger effect = higher value, 0% TNFa-plus-vehicle, 100% no-TNFa wells;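 further: compound added about 3h40 before a 20 min TNFalpha stimulation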;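 on inhibition: signal is the nuclear over cytoplasmic p65 intensity ratio per well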
[2] = endothelial E-selectin expression blockers – imaging, HUVEC, immunofluorescence, MLSMR starter and 10KST1 sets, primary screen (AID 487;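 active means visually confirmed hit in the image check and inhibition above 20%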;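 on inhibition: signal is fraction of cell area covered by stained E-selectin grains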;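 on nuclei count: 100% = median nuclei count of all wells on the same plate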); conditions: HUVEC TNFalpha-induced E-selectin immunofluorescence imaging, at 2 µM; inhibition: stronger effect = higher value; nuclei count: measured here: cell number, toxicity
[3] = Primary imaging screen for DUSP6 inhibitors that restore phospho-Erk in transfected HeLa cells, chemical complementation (AID 609;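 active means compounds giving at least 50% inhibition in the cell-based MKP-3 phosphatase rescue imaging test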;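 on inhibition: phospho-Erk level distribution per well compared with pooled transfected vehicle control wells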); conditions: HeLa MKP-3 transfected, phospho-Erk imaging KS statistic, at 10 µM, cells stimulated with TPA for 15 min
[4] = target: Dual specificity protein phosphatase 6 (Homo sapiens) (UniProt Q16828); assay: as above; conditions: HeLa MKP-3 transfected, phospho-Erk imaging KS statistic; at 10 µM; stronger effect = higher value; cells stimulated with TPA for 15 min
[5] = target: Voltage-gated potassium channel subunit beta-2 (Rattus norvegicus) (UniProt P62483); assay: inhibitors of rat Kvbeta2 reductase activity – biochemical, NADPH fluorescence, primary screen (AID 622;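 active means fluorescence slope higher than the sample average by over 3 SD, cut at about -0.22 in these data, passing the limit was not always enough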;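 further: slope of raw intensity against log time taken from 70 to 1610 s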); conditions: recombinant KvBeta, 4-cyanobenzaldehyde reduction, at 10 µM, stronger effect = higher value
[6] = target: Voltage-gated potassium channel subunit beta-2 (Rattus norvegicus) (UniProt P62483); assay: enhancers of rat Kvbeta2 NADPH turnover – biochemical, NADPH fluorescence, primary screen (AID 623;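 active means NADPH fluorescence slope more negative than the mean of all samples by about 3 SD, 99.7% confidence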;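 further: fluorescence intensity change per second fitted from 20 to 320 s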); conditions: Recombinant KvBeta, NADPH fluorescence decrease slope, 10 min; at 10 µM; stronger effect = lower value
[7] = target: Alpha-2C adrenergic receptor (Homo sapiens) (UniProt P18825); assay: compounds altering alpha2C-coupled GIRK flux – cell-based, HEK293 alpha2C/GIRK1/2, thallium flux, primary screen (AID 624;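 active means fluorescence slope after compound addition differing from the mean of all screened samples at 99.7% confidence, in either direction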;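 further: slope of fluorescence ratio to pre-addition baseline per second over 15 to 24 s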); conditions: thallium flux BTC fluorescence, at 10 µM, actives lie on both sides
[8] = inhibitors of larval lipid processing in zebrafish, primary screen, whole organism, PED6 fluorescence, gall bladder and intestine (AID 686;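 active means a full or partial loss of lipid-probe fluorescence in the fish gall bladder, intestine or both, judged by eye; inactive means no fluorescence loss, or compound toxic to the fish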;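 further: larvae 5 to 7 days old with five fish per well; signal comes from phospholipase A2 cleavage of quenched PED6 carried via bile; overnight exposure to compound and PED6 before scoring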); conditions: Zebrafish larvae PED6 lipid processing, fluorescence scoring; screened at 20 µM (by protocol)
How it was run: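 system = live zebrafish larvae aged 5-7 days, whole organism | probe or stimulus = ingested quenched lipid PED6 at 100 nM | doses = 20 µM single dose | timing = overnight exposure | detection = fluorescence microscopy with visual scoring of gall bladder and intestine | read-out = visual per-well fluorescence inhibition score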

[9] = loss of swimming-algae plug formation – whole organism, Chlamydomonas reinhardtii, WT vs cilia-less mutant, absorbance, 96-well, primary screen (AID 463189;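 active means inhibition at or above 50% relative to wild type and mutant plate controls; inactive means inhibition below 50%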;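 further: 0% = wild type cc124 cells in DMSO and 100% = ciliumless bld1 mutant cells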); conditions: Chlamydomonas reinhardtii gravitaxis, OD600 absorbance, 2 days; at 10 µM; stronger effect = higher value
[10] = measured here: cell density z-score
[11] = measured here: nuclear c-Myc green intensity z-score
[12] = measured here: nuclear pErk red intensity z-score, stronger effect = higher value

Alpha-2C adrenergic receptor (Homo sapiens), sequence (P18825 whole entry, looked up): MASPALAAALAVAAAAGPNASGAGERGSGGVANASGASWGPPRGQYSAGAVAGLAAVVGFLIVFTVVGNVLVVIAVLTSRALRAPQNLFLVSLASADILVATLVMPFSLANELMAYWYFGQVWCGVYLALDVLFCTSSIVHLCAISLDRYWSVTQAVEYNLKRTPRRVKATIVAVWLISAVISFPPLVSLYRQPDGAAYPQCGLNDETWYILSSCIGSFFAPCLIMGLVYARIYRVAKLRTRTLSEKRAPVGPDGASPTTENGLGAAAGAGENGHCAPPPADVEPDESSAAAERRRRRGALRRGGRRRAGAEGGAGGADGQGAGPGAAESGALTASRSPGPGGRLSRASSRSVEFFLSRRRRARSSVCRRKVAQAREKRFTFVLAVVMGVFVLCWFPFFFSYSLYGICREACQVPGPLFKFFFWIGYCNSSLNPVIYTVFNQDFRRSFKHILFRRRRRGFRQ
Voltage-gated potassium channel subunit beta-2 (Rattus norvegicus), sequence (P62483 whole entry, looked up): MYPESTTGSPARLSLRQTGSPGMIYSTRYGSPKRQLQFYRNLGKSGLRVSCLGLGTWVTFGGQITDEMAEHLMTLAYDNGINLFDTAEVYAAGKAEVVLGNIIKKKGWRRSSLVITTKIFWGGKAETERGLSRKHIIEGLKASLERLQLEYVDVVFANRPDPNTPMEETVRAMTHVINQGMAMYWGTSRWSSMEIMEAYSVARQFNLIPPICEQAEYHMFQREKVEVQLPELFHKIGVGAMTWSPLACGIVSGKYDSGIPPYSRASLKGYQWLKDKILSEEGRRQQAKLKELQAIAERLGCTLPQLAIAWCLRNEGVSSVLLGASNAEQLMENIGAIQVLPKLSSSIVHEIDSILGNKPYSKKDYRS
Dual specificity protein phosphatase 6 (Homo sapiens), sequence (Q16828 whole entry, looked up): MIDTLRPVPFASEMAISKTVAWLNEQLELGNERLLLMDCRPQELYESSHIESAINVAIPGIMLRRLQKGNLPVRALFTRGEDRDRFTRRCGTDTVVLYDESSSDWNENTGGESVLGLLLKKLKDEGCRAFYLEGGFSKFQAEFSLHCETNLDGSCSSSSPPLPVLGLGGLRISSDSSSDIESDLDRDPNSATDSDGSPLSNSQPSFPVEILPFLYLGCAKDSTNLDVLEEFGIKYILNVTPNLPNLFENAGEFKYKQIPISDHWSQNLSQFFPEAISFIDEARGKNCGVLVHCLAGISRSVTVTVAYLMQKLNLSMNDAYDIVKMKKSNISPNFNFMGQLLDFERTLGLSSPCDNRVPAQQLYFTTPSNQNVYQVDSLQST

SMILES | cell count [1] | inhibition [1] | inhibition [2] | nuclei count [2] | z-score [3, 10] | z-score [3, 11] | z-score [3, 12] | inhibition [4] | fluorescence slope [5] | NADPH fluorescence slope [6] | slope [7] | outcome [8] | inhibition [9]
CC(C)OC(=O)C(C#N)c1nc2ccccc2nc1N1CCN(Cc2ccc3c(c2)OCO3)CC1 (stereo not given) | 351 | -4.7% (inactive) | -35.2% (inactive) | 129% | -0.0424 | 0.237 | -0.926 | 3.5% (inactive) | -0.459 (inactive) | -0.000113 (inactive) | 0.00323 (inactive) | inactive | 17% (inactive)
C=CCN(C(=O)CCC(=O)O)C1CC(=O)N(c2ccc(OCCC)cc2)C1=O (stereo not given) | 454 | -10.8% (inactive) | -213% (inactive) | 223% | 0.015 | -1.26 | -0.0284 | -2.29% (inactive) | -0.384 (inactive) | -2.5e-05 (inactive) | 0.00464 (inactive) | inactive | 6.01% (inactive)
Brc1ccc(-c2cnc3n2CCCC3)cc1 | 363 | -4.2% (inactive) | -15.9% (inactive) | 108% | 0.187 | 2.77 | -1.27 | 5.65% (inactive) | -0.46 (inactive) | -0.000301 (inactive) | 0.00468 (inactive) | inactive | 142% (active)
CCc1cccc(CC)c1N(COC)C(=O)Cn1nnc2ccccc21 | 369 | -11% (inactive) | -230% (inactive) | 180% | 0.728 | 0.454 | -0.0174 | 20.8% (inactive) | -0.394 (inactive) | -2.8e-05 (inactive) | 0.00431 (inactive) | inactive | 23.5% (inactive)
COc1ccccc1N1CCN(C2CCN(C(=O)c3cc(OC)c(OC)c(OC)c3)CC2)CC1 | 454 | -8.3% (inactive) | -122% (inactive) | 170% | 0.498 | -1.6 | 1.25 | -3.95% (inactive) | -0.32 (inactive) | 2.2e-05 (inactive) | 0.0055 (inactive) | inactive | -0.971% (inactive)
Cc1cc(C)n(C(=O)CNC(=O)CCc2ccccc2)n1 | 562 | -0.6% (inactive) | 62.6% (inactive) | 151% | 1.03 | -0.553 | -0.0899 | -1.75% (inactive) | -0.411 (inactive) | -2.5e-05 (inactive) | 0.00565 (inactive) | inactive | -9.43% (inactive)
Cc1cc(C)c(C#N)c(SCC(=O)N2CCN(Cc3ccccc3)CC2)n1 | 660 | -29% (inactive) | -68.1% (inactive) | 173% | -1.99 | 0.41 | 1.64 | -7.28% (inactive) | -0.419 (inactive) | -3.2e-05 (inactive) | 0.00644 (inactive) | inactive | 8.58% (inactive)
O=c1c2c3c(sc2n2cnnc2n1Cc1ccccc1)CN(Cc1ccccc1)CC3 | 620 | -1.6% (inactive) | 66.2% (inactive) | 104% | 0.015 | 0.568 | 0.295 | 6.04% (inactive) | -0.427 (inactive) | -1.4e-05 (inactive) | 0.0049 (inactive) | inactive | 22.4% (inactive)
CN(C)C=C1C(=O)c2ccccc2C1=O | 574 | -5.6% (inactive) | -153% (inactive) | 132% | -0.195 | -0.125 | -0.0657 | 11.9% (inactive) | -0.423 (inactive) | -4.2e-05 (inactive) | 0.00438 (inactive) | inactive | 60.8% (active)
CCc1cc2c(=O)c(-c3cscn3)coc2c(CN(C)C)c1O | 517 | -8.2% (inactive) | -53.3% (inactive) | 86.5% | 0.222 | -0.434 | 0.878 | 1.9e-07% (inactive) | -0.0873 (inactive) | -2.5e-06 (inactive) | 0.00409 (inactive) | inactive | 15.7% (inactive)
CCOC(=O)COn1c(=O)c(-c2ccco2)[n+]([O-])c2ccccc21 | 534 | 1.6% (inactive) | 3.6% (inactive) | 130% | 2.03 | 1.19 | -0.23 | 8.76% (inactive) | -0.283 (inactive) | -1.2e-05 (inactive) | 0.00422 (inactive) | inactive | 34.2% (inactive)
COc1nc(NS(=O)(=O)c2ccc(C)cc2)nc(C)c1Cl | 718 | 3.9% (inactive) | -62.9% (inactive) | 170% | -1.13 | 1.46 | -0.341 | 1.48% (inactive) | -0.346 (inactive) | -3.1e-05 (inactive) | 0.00526 (inactive) | inactive | -6.39% (inactive)
COC(=O)CNc1nc(-c2cccnc2)nc2ccccc12 | 543 | -5.9% (inactive) | -23.5% (inactive) | 156% | -0.375 | 1.95 | 0.774 | -11.9% (inactive) | -0.327 (inactive) | 8.2e-06 (inactive) | 0.0052 (inactive) | inactive | -0.905% (inactive)
CCCNC(=O)N(C)c1nncnc1C(=O)NC | 503 | -20.4% (inactive) | -13.3% (inactive) | 99.4% | 1.47 | 0.478 | -1.19 | 4.72% (inactive) | -0.517 (inactive) | 1.1e-05 (inactive) | 0.00825 (inactive) | inactive | -3.95% (inactive)
CN1C(=O)c2ccc(N(C)C)cc2C1=O | 681 | -8.8% (inactive) | 17.3% (inactive) | 175% | 0.273 | -0.466 | -0.534 | 3.66% (inactive) | -0.479 (inactive) | -6.8e-05 (inactive) | 0.00498 (inactive) | inactive | 21.8% (inactive)
COc1cc(OC)cc(C(=O)N2CCC(N3CCCCCC3)CC2)c1 | 372 | -26.6% (inactive) | -111% (inactive) | 132% | 2.06 | -1.95 | -0.585 | 32.7% (inactive) | -0.337 (inactive) | -2.1e-05 (inactive) | 0.00559 (inactive) | inactive; toxic | 29.1% (inactive)
COC(=O)c1ccc(=O)n(Cc2ccco2)c1 | 300 | -2.7% (inactive) | -70.6% (inactive) | 107% | -1.23 | 1.62 | -0.83 | -6.48% (inactive) | -0.404 (inactive) | -1.8e-06 (inactive) | 0.00511 (inactive) | inactive | -14.2% (inactive)
N#CCCN(CCC#N)c1nnc(-c2ccccc2)s1 | 391 | -3.1% (inactive) | -60.9% (inactive) | 159% | 1.49 | 1.59 | -1.79 | 17% (inactive) | -0.384 (inactive) | -3.6e-05 (inactive) | 0.00496 (inactive) | inactive; toxic | 27.2% (inactive)
CN1CCC2(CC1)C1CN(C)CC=C1C(C#N)=C(N)C2(C#N)C#N (stereo not given) | 542 | -8.9% (inactive) | -165% (inactive) | 198% | -1.09 | 0.771 | 1.17 | 2.46% (inactive) | -0.349 (inactive) | -8.7e-06 (inactive) | 0.0029 (inactive) | inactive | 11.5% (inactive)
COC(=O)c1c(C)noc1-c1cc(C)on1 | 514 | 5.6% (inactive) | 63.3% (inactive) | 177% | -1.72 | 0.497 | 0.322 | 3.56% (inactive) | -0.533 (inactive) | -4e-05 (inactive) | 0.00511 (inactive) | inactive | -9.07% (inactive)

Reference: PubChem BioAssay
